This is an account of results in ChEMBL document CHEMBL1121783, “Potential inhibitors of nucleotide biosynthesis. 1. Nitrosoureidonucleosides. 2” (J Med Chem, 1981).

Calls of active or inactive are those of the source. No cut-off for these calls is given here.

Series [1] is described as follows: Half-life in pH 7 phosphate buffer by using high-performance LC method.
Test in series [2]: as above
The source holds these as a separate data set.

Series [3] concerns HEp-2. Kind of series: Growth, % of control, at a dose of 20 ug/ml against growth of H.Ep.-2 cells; 75-80%. As to conditions: Homo sapiens.
Series [4] deals with P388. Kind of series: Activity at a dose of 200 mg/kg for 9 days against P388 leukemia cells. The series is classed as functional. As to conditions: Mus musculus, P388, 216 h. The gist of the method:
(§1)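 P388 leukemia test: the compound was given daily for 9 days at 200 or 400 mg/kg. Activity is reported as percent increase in life span (ILS).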

The test system of series [5] is P388. Kind of series: Activity at a dose of 400 mg/kg against P388 leukemia cells. The series is classed as functional. The following applies: Mus musculus. In short, it runs like this: as §1
Series [6] is described as follows: Half-life in plasma by using UV method. The series is classed as ADME, cell-free.
Series [7] relates to Nucleic Acid. Kind of series: Percent inhibitory activity dose at 100 ug/mL to inhibit the incorporation of hypoxanthine and gaunine in DNA. In kind it is functional.
The nature of series [8]: Activity against hypoxanthine phosphoribosyltransferase; Not significant. In kind it is functional.
Series [9] has as its system P388. Kind of series: Activity against P388 leukemia cells; Inactive. The series is classed as functional. The following applies: Mus musculus. In short, it runs like this: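 In vivo P388 leukemia model; compound given daily for 9 days; activity scored as percent increase in life span (ILS).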
The test system of series [10] is Nucleic Acid. Kind of series: Percent inhibitory activity dose at 100 ug/mL to inhibit the incorporation of hypoxanthine and gaunine in RNA. In kind it is functional.
Series [11] in a line: Half-life in pH 7 phosphate buffer by using high-performance LC method. The source holds these as a separate data set.
For series [12], the system named is HEp-2. Kind of series: Growth, % of control, at a dose of 20 ug/ml against growth of H.Ep.-2 cells; 75-80%. The following applies: Homo sapiens. The source holds these as a separate data set.

For `Cc1cn(C2CC(O)C(C(=O)NCCNC(=O)N(C)N=O)O2)c(=O)[nH]c1=O` (configuration not stated), the half-life (as a rule, how long it takes for the measured level to halve) in series [1] is 29 h. `O=NN(CCNC(=O)[C@H]1OC(n2ccc(=O)[nH]c2=O)[C@H](O)[C@@H]1O)C(=O)NC1CCCCC1` (some centres not stated) showed a half-life in [2] of 8 h. Further, the growth, % of control at 20 µg/mL in series [3] is 75%. `O=NN(CCCl)C(=O)NC1CCCCC1` [LOMUSTINE]: in series [1], the half-life was 0.88 h. Take `CN(N=O)C(=O)NCCNC(=O)[C@H]1OC(n2ccc(=O)[nH]c2=O)[C@H](O)[C@@H]1O` (some centres not stated): in [4], the ILS (usually how much longer treated animals lived than controls) at 200 mg/kg was 28%. In addition, the ILS at 400 mg/kg in series [5] was determined as 26%. In series [2], this compound showed a half-life of 17 h. In series [1], `CN(N=O)C(N)=O` [N-METHYL-N-NITROSUREA] gave a half-life of 0.12 h. The compound `Cc1cn(C2C[C@H](O)[C@@H](C(=O)NCCN(N=O)C(=O)NC3CCCCC3)O2)c(=O)[nH]c1=O` (some centres not stated) gave a half-life in series [6] of 11 h.

On to `CN(N=O)C(=O)NCCNC(=O)[C@H]1OC(n2cnc3c(O)ncnc32)[C@H](O)[C@@H]1O` (some centres not stated), for which the inhibition (commonly the drop in the measured response relative to a control, in per cent) was determined as 35% in [7] and 61% in [10]. Also, the inhibition entry in series [8] and in [9] was “inactive” throughout. The half-life in [11] was 127 h. `O=NN(CCNC(=O)[C@H]1OC(n2cnc3c(O)ncnc32)[C@H](O)[C@@H]1O)C(=O)NC1CCCCC1` (some centres not stated) showed a half-life in [1] of 12 h.

On to `CNC(=O)NCCNC(=O)[C@H]1OC(n2cnc3c(O)ncnc32)[C@H](O)[C@@H]1O` (some centres not stated), for which the growth, % of control at 20 µg/mL in [12] was found to be 75%. Still for that read-out and setting: for `CNC(=O)NCCNC(=O)C1OC(n2cc(C)c(=O)[nH]c2=O)CC1O` (configuration not stated) the value was 75%.
